Reference: ChEMBL document CHEMBL1221394, “Anti-AIDS agents 79. Design, synthesis, molecular modeling and structure-activity relationships of novel dicamphanoyl-2',2'-dimethyldihydropyranochromone (DCP) analogs as potent anti-HIV agents” (Bioorg Med Chem, 2010)
≈ marks a conversion by molar mass, not a printed value.

How the values were obtained:
[1] = tested on: Human immunodeficiency virus 1; experiment: Antiviral activity against wild type HIV1 NL4-3 in human TZM-b1 cells after 48 hrs by luciferase reporter gene assay; assay type: functional, organism-based; conditions: Human immunodeficiency virus 1, NL4-3, TZM-b1, 48 h
Outline: (§1)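 Single-round infection of TZM-bl cells with 200 TCID50 virus mixed with test sample at eight 4-fold serial dilutions. Incubated 48 h, then luciferase reagent was added and luminescence read. IC50 is the concentration giving 50% reduction in RLU versus virus-control wells, after subtracting background RLU.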

[2] = Therapeutic index, ratio of IC50 for human TZM-b1 cells to EC50 for HIV1 NL4-3; assay type: cell-based; conditions: read-out: TI
Outline: (§2)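 Cytotoxicity was measured with the CytoTox-Glo kit following the manufacturer's instructions. Antiviral EC50 came from the single-round TZM-bl luciferase assay: 200 TCID50 virus, eight 4-fold sample dilutions, 48 h, and 50% RLU reduction versus virus control after background subtraction.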

[3] = Therapeutic index, ratio of IC50 for human TZM-b1 cells to EC50 for HIV1 RTMDR1; assay type: cell-based; conditions: read-out: TI; outline: as §2
[4] = tested on: Human immunodeficiency virus 1; experiment: Antiviral activity against HIV1 RTMDR1 in human TZM-b1 cells after 48 hrs by luciferase reporter gene assay; assay type: functional, organism-based; conditions: Human immunodeficiency virus 1, RTMDR1, TZM-b1, 48 h; outline: as §1
[5] = Cytotoxicity against human TZM-b1 cells; assay type: cell-based
Outline: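 Cytotoxicity in TZM-bl cells read with the CytoTox-Glo luminescent assay, run according to the kit instructions.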

[6] = Solubility of the compound in water after 1 hr; assay type: physicochemical; conditions: HPLC grade water, 1 h
Outline: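 Excess solid compound was added to HPLC-grade water and sonicated in an ultrasonic bath at room temperature for 1 h. Undissolved solid was removed with a PTFE syringe filter. Dissolved concentration was quantified by HPLC on a C18 column (2.1 mm × 100 mm) at a flow rate of 200 μL/min.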

[7] = Therapeutic index, ratio of CC50 for human H9 cells to EC50 for HIV1 3B; assay type: cell-based; conditions: read-out: TI
[8] = tested on: Human immunodeficiency virus 1; experiment: Antiviral activity against HIV1 3B infected in human H9 cells; assay type: functional, organism-based; conditions: Human immunodeficiency virus 1, 3B

Compound `CC1(C)Oc2ccc3c(=O)cc(CC#N)oc3c2[C@@H](OC(=O)[C@@]23CC[C@@](C)(C(=O)O2)C3(C)C)[C@H]1OC(=O)[C@@]12CC[C@@](C)(C(=O)O1)C2(C)C` has an EC50 [1] of 1800 nM, a selectivity ratio [2] of 9.4 and a selectivity ratio [3] of 12. The EC50 [4] was 1400 nM and the IC50 [5] was 17 µM.
Work on `Cc1c(C#N)oc2c3c(ccc2c1=O)OC(C)(C)[C@H](OC(=O)[C@@]12CC[C@@](C)(C(=O)O1)C2(C)C)[C@@H]3OC(=O)[C@@]12CC[C@@](C)(C(=O)O1)C2(C)C` yielded an EC50 [1] of 140 nM, a selectivity ratio [2] of 290 and a selectivity ratio [3] of 21. It also gave an EC50 [4] of 1900 nM and an IC50 [5] of 40 µM.
`CNCc1cc(=O)c2ccc3c(c2o1)[C@@H](OC(=O)[C@@]12CC[C@@](C)(C(=O)O1)C2(C)C)[C@@H](OC(=O)[C@@]12CC[C@@](C)(C(=O)O1)C2(C)C)C(C)(C)O3` showed an EC50 [1] of 290 nM, a selectivity ratio [2] of over 100 and a selectivity ratio [3] of over 43. For the same compound, the EC50 [4] was 690 nM and the IC50 [5] was over 30 µM.
With `CCc1oc2c3c(ccc2c(=O)c1Br)OC(C)(C)[C@H](OC(=O)[C@@]12CC[C@@](C)(C(=O)O1)C2(C)C)[C@@H]3OC(=O)[C@@]12CC[C@@](C)(C(=O)O1)C2(C)C` the EC50 [1] was 1100 nM, the selectivity ratio [2] was over 24 and the selectivity ratio [3] was over 28. For the same compound, the EC50 [4] was 990 nM and the IC50 [5] was over 27 µM.
In the case of `Cc1oc2c3c(ccc2c(=O)c1I)OC(C)(C)[C@H](OC(=O)[C@@]12CC[C@@](C)(C(=O)O1)C2(C)C)[C@@H]3OC(=O)[C@@]12CC[C@@](C)(C(=O)O1)C2(C)C`, the EC50 [1] is reported as 730 nM, the selectivity ratio [2] is reported as 18 and the selectivity ratio [3] is reported as 8. It also gave an EC50 [4] of 1600 nM and an IC50 [5] of 13 µM.
Compound `CCc1oc2c3c(ccc2c(=O)c1C#N)OC(C)(C)[C@H](OC(=O)[C@@]12CC[C@@](C)(C(=O)O1)C2(C)C)[C@@H]3OC(=O)[C@@]12CC[C@@](C)(C(=O)O1)C2(C)C` has an EC50 [1] of 550 nM, a selectivity ratio [2] of over 54 and a selectivity ratio [3] of over 37. For the same compound, the EC50 [4] was 790 nM and the IC50 [5] was over 30 µM.
In the case of `Cc1oc2c3c(ccc2c(=O)c1N)OC(C)(C)[C@H](OC(=O)[C@@]12CC[C@@](C)(C(=O)O1)C2(C)C)[C@@H]3OC(=O)[C@@]12CC[C@@](C)(C(=O)O1)C2(C)C`, the EC50 [1] is reported as 250 nM, the selectivity ratio [2] is reported as 130 and the selectivity ratio [3] is reported as 68. The EC50 [4] was 470 nM and the IC50 [5] was 32 µM.
`CCc1oc2c3c(ccc2c(=O)c1N)OC(C)(C)[C@H](OC(=O)[C@@]12CC[C@@](C)(C(=O)O1)C2(C)C)[C@@H]3OC(=O)[C@@]12CC[C@@](C)(C(=O)O1)C2(C)C` showed an EC50 [1] of 120 nM, a solubility [6] of 10.3 mg/L (≈ 15.5 µM) and a selectivity ratio [2] of 190. It also gave a selectivity ratio [3] of 74, an EC50 [4] of 310 nM and an IC50 [5] of 23 µM.
`CCc1oc2c3c(ccc2c(=O)c1NC)OC(C)(C)[C@H](OC(=O)[C@@]12CC[C@@](C)(C(=O)O1)C2(C)C)[C@@H]3OC(=O)[C@@]12CC[C@@](C)(C(=O)O1)C2(C)C` gave an EC50 [1] of 440 nM, a selectivity ratio [2] of 73 and a selectivity ratio [3] of 29. For the same compound, the EC50 [4] was 1100 nM and the IC50 [5] was 32 µM.
For `CC1(C)Oc2ccc3c(=O)cc(CN4CCOCC4)oc3c2[C@@H](OC(=O)[C@@]23CC[C@@](C)(C(=O)O2)C3(C)C)[C@H]1OC(=O)[C@@]12CC[C@@](C)(C(=O)O1)C2(C)C`, the selectivity ratio [2] was over 14, the selectivity ratio [3] was over 6.3 and the IC50 [5] was over 28 µM.
For `CN(C)CCCN1CCN(Cc2cc(=O)c3ccc4c(c3o2)[C@@H](OC(=O)[C@@]23CC[C@@](C)(C(=O)O2)C3(C)C)[C@@H](OC(=O)[C@@]23CC[C@@](C)(C(=O)O2)C3(C)C)C(C)(C)O4)CC1`, the IC50 [5] was 17 µM.
Compound `CC1(C)Oc2ccc3c(=O)cc(CNCc4ccncc4)oc3c2[C@@H](OC(=O)[C@@]23CC[C@@](C)(C(=O)O2)C3(C)C)[C@H]1OC(=O)[C@@]12CC[C@@](C)(C(=O)O1)C2(C)C` has an EC50 [1] of 21000 nM, a selectivity ratio [2] of over 1.3 and a selectivity ratio [3] of over 1.3. It also gave an IC50 [5] of over 27 µM.
`Cc1cc(=O)c2ccc3c(c2o1)[C@@H](OC(=O)[C@@]12CC[C@@](C)(C(=O)O1)C2(C)C)[C@@H](OC(=O)[C@@]12CC[C@@](C)(C(=O)O1)C2(C)C)C(C)(C)O3` showed an EC50 [1] of 100 nM, a selectivity ratio [2] of 110 and a selectivity ratio [3] of 58. The EC50 [4] was 190 nM and the IC50 [5] was 11 µM.
Work on `CC1(C)Oc2ccc3ccc(=O)oc3c2[C@@H](OC(=O)C23CCC(C)(C(=O)O2)C3(C)C)[C@H]1OC(=O)C12CCC(C)(C(=O)O1)C2(C)C` (stereo partly specified) yielded a selectivity ratio [7] of 328 and an EC50 [8] of 49 nM.
